Experimental data published in ChEMBL document CHEMBL2375276, “Antibacterial oxazolidinone analogues having a N-hydroxyacetyl-substituted seven-membered [1,2,5]triazepane or [1,2,5]oxadiazepane C-ring unit” (Eur J Med Chem, 2013).
≈ marks a conversion by molar mass, not a printed value.

Key:
Enterococcus faecium = assay: Antibacterial activity against Enterococcus faecium SR7940 clinical isolate assessed as growth inhibition by CLSI broth microdilution method; type: functional
Outline: (§1)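 MIC by CLSI broth microdilution in cation-adjusted Mueller-Hinton broth; S. pneumoniae medium supplemented with 5% lysed horse blood.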

Cytochrome P450 2C9 = Cytochrome P450 2C9 (Homo sapiens, UniProt P11712); assay: Inhibition of human CYP2C9 assessed as tolbutamide hydroxylation after 20 mins by LC/MS/MS analysis; type: ADME
Sequence of Cytochrome P450 2C9 (P11712 whole entry): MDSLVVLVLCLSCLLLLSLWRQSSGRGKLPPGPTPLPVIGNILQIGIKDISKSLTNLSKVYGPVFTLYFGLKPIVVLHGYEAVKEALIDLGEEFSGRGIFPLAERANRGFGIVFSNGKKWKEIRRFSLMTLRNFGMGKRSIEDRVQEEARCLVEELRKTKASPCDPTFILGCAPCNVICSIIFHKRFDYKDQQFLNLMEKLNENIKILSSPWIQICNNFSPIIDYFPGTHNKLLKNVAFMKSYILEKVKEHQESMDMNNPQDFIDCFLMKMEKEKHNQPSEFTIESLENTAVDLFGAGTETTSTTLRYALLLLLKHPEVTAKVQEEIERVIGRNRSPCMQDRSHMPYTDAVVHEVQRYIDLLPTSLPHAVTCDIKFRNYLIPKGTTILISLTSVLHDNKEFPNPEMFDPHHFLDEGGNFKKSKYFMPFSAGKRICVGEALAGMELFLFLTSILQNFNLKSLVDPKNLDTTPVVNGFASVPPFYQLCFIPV
Outline: (§2)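 Human liver microsomes (0.2 mg protein/mL) with 1 mM NADPH in 50 mM HEPES pH 7.4, 10 mM MgCl2, 0.1 mM EDTA. After centrifugation, supernatant metabolite measured by LC/MS/MS. Standard curve from authentic metabolite cocktail added to unincubated reaction mix.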

Staphylococcus aureus [1] = assay: Antibacterial activity against linezolid-resistant Staphylococcus aureus NRS271 assessed as growth inhibition by CLSI broth microdilution method; type: functional
Outline: (§3)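 MIC by CLSI broth microdilution in cation-adjusted Mueller-Hinton broth. Lowest concentration inhibiting growth taken as MIC.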

Moraxella catarrhalis = assay: Antibacterial activity against Moraxella catarrhalis SR26840 clinical isolate assessed as growth inhibition by CLSI broth microdilution method; type: functional; outline: as §1
Staphylococcus aureus [2] = assay: Antibacterial activity against methicillin-resistant Staphylococcus aureus SR3637 infected in JCL/ICR mouse systemic infection model assessed as mortality administered as po measured over 7 days; type: functional; settings: 168 h
Outline: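 Five-week-old male JCL/ICR mice (20–25 g), five per group. Infected intraperitoneally with 0.5 or 1.0 mL bacterial suspension (about 100× LD50). Oral dosing 1 h post-infection. Mortality followed 7 days; ED50 with 95% confidence limits by logit method.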

MAO-A = biological target: T1, MAO-A (Rattus norvegicus, UniProt P21396); assay: Inhibition of MAO-A in rat forebrain using [14C]5-HT as substrate at 30 uM incubated for 20 mins prior to substrate addition measured after 5 mins by liquid scintillation counting analysis relative to control; type: tissue-based; settings: probe [14C]5-HT
T1 sequence (P21396 whole entry): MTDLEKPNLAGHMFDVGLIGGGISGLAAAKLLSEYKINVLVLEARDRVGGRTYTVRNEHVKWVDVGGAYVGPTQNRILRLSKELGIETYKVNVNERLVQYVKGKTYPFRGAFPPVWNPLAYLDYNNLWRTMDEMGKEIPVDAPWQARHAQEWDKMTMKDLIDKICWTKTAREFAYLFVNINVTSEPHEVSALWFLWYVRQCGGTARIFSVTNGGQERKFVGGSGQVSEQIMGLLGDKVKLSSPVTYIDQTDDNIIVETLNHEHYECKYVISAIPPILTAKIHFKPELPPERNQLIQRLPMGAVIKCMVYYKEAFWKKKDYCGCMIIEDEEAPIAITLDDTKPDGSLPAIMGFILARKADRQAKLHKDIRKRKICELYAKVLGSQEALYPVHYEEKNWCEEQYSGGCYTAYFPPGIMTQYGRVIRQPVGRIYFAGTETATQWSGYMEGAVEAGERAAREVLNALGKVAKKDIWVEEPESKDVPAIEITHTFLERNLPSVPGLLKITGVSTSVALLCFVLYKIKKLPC

Cytochrome P450 3A4 = Cytochrome P450 3A4 (Homo sapiens, UniProt P08684); assay: Inhibition of human CYP3A4 assessed as terfenadine hydroxylation after 20 mins by LC/MS/MS analysis; type: ADME; outline: as §2
Sequence of Cytochrome P450 3A4 (P08684 whole entry): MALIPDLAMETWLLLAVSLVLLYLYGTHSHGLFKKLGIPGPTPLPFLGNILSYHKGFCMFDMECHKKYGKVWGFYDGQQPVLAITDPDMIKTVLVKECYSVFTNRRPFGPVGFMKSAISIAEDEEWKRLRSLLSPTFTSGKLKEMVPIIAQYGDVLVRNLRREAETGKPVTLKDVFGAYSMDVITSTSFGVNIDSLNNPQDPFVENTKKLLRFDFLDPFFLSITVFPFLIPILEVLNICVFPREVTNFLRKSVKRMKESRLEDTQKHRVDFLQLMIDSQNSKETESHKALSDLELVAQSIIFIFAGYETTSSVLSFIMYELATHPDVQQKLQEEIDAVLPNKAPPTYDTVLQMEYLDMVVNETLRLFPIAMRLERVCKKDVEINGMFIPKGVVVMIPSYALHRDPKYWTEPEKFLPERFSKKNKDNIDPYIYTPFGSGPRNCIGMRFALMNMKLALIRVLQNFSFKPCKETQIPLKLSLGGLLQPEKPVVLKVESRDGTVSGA

Cytochrome P450 1A2 = biological target: T2, Cytochrome P450 1A2 (Homo sapiens, UniProt P05177); assay: Inhibition of human CYP1A2 assessed as ethoxyresorufin O-deethylation after 20 mins by fluorescence plate reader analysis; type: ADME
T2 sequence (P05177 whole entry): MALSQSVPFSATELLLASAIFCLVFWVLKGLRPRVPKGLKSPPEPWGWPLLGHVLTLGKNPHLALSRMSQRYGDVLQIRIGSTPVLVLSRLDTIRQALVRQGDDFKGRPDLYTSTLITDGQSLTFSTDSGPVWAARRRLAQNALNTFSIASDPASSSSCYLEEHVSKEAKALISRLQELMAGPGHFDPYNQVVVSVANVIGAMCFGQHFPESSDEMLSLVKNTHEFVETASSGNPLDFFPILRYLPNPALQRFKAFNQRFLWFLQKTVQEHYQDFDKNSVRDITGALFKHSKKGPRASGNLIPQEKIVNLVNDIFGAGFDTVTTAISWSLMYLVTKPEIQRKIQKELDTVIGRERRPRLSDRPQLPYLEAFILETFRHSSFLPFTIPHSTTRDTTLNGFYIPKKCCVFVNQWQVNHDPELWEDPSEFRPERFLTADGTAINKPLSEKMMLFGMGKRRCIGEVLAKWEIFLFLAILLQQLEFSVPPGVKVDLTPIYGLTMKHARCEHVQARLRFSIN
Outline: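 Human liver microsomes (0.2 mg protein/mL) with 1 mM NADPH in 50 mM HEPES pH 7.4, 10 mM MgCl2, 0.1 mM EDTA. After centrifugation, supernatant read on a fluorescence plate reader. Standard curve from authentic metabolite added to unincubated reaction mix.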

MAO-B = biological target: T3, MAO-B (Rattus norvegicus, UniProt P19643); assay: Inhibition of MAO-B in rat forebrain using [14C]PEA as substrate at 30 uM incubated for 20 mins prior to substrate addition measured after 10 mins by liquid scintillation counting analysis relative to control; type: tissue-based; settings: probe [14C]PEA
T3 sequence (P19643 whole entry): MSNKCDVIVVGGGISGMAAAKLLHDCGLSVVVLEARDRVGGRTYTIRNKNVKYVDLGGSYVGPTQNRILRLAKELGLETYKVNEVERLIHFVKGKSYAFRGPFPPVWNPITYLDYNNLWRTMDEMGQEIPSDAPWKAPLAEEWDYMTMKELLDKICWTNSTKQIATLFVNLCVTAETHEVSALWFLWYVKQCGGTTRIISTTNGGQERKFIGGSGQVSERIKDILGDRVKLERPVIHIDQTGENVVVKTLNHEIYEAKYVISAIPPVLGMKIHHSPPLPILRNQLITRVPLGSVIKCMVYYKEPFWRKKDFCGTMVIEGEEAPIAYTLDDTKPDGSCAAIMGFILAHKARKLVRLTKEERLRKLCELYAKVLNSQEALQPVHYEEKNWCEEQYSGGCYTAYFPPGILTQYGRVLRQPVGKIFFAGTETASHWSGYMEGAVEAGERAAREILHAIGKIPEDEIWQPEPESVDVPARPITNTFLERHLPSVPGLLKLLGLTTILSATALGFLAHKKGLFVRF

Haemophilus influenzae = assay: Antibacterial activity against Haemophilus influenzae SR27914 clinical isolate assessed as growth inhibition by CLSI broth microdilution method; type: functional
Outline: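 MIC by CLSI broth microdilution using Haemophilus test medium.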

Staphylococcus aureus [3] = assay: Antibacterial activity against methicillin-resistant Staphylococcus aureus SR3637 infected in JCL/ICR mouse systemic infection model assessed as mortality administered as iv measured over 7 days; type: functional; settings: 168 h
Outline: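 Five-week-old male JCL/ICR mice (20–25 g), five per group. Infected intraperitoneally with 0.5 or 1.0 mL bacterial suspension (about 100× LD50). Intravenous dosing 1 h post-infection. Mortality followed 7 days; ED50 with 95% confidence limits by logit method.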

Cytochrome P450 2D6 = Cytochrome P450 2D6 (Homo sapiens, UniProt P10635); assay: Inhibition of human CYP2D6 assessed as dextromethorphan O-demethylation after 20 mins by LC/MS/MS analysis; type: ADME; outline: as §2
Sequence of Cytochrome P450 2D6 (P10635 whole entry): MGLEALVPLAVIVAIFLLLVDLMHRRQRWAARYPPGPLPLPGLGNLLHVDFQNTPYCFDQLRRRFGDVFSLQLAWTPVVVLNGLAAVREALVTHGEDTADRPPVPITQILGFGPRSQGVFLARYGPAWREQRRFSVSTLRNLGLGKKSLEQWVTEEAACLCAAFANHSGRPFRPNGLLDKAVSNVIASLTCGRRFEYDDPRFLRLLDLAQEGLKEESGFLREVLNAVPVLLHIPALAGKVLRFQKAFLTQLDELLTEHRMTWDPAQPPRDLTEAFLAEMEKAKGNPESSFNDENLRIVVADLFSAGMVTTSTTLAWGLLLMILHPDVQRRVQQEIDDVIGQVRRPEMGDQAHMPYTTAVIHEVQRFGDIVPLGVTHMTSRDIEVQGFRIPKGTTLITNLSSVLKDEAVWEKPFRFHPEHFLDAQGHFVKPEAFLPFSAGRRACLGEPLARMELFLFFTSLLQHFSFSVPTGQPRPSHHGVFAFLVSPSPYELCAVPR

Staphylococcus aureus [4] = assay: Antibacterial activity against Staphylococcus aureus SR20549 clinical isolate assessed as growth inhibition by CLSI broth microdilution method; type: functional; outline: as §1
Staphylococcus aureus [5] = assay: Antibacterial activity against Staphylococcus aureus Smith assessed as growth inhibition by CLSI broth microdilution method; type: functional; outline: as §1
Staphylococcus aureus [6] = assay: Antibacterial activity against methicillin-resistant Staphylococcus aureus SR3637 assessed as growth inhibition by CLSI broth microdilution method; type: functional; outline: as §3
Enterococcus faecalis = assay: Antibacterial activity against Enterococcus faecalis SR1004 clinical isolate assessed as growth inhibition by CLSI broth microdilution method; type: functional; outline: as §1
Streptococcus pneumoniae = assay: Antibacterial activity against Streptococcus pneumoniae SR26207 clinical isolate assessed as growth inhibition by CLSI broth microdilution method; type: functional; outline: as §1

With `CC(=O)NC[C@H]1CN(c2ccc(N3CCOCC3)c(F)c2)C(=O)O1` [LINEZOLID] the MIC (Enterococcus faecium) was 2 µg/mL (≈ 5.93 µM), the IC50 (Cytochrome P450 2C9) was over 20 µM and the MIC (Staphylococcus aureus [1]) was 32 µg/mL (≈ 94.9 µM). It also gave an MIC (Moraxella catarrhalis) of 8 µg/mL (≈ 23.7 µM), an ED50 (Staphylococcus aureus [2]) of 2.02 mg/kg and an inhibition at 5 min, 30 µM (MAO-A) of 61.3%. It also gave an IC50 (Cytochrome P450 3A4) of over 20 µM, an IC50 (Cytochrome P450 1A2) of over 20 µM and an inhibition at 10 min, 30 µM (MAO-B) of 70.4%. The MIC (Haemophilus influenzae) was 16 µg/mL (≈ 47.4 µM), the ED50 (Staphylococcus aureus [3]) was 1.73 mg/kg and the IC50 (Cytochrome P450 2D6) was over 20 µM.
Compound `CC(=O)NC[C@H]1CN(c2ccc(N3CCN(C(=O)CO)CC3)c(F)c2)C(=O)O1` [EPEREZOLID] has an MIC (Enterococcus faecium) of 2 µg/mL (≈ 5.07 µM), an IC50 (Cytochrome P450 2C9) of over 20 µM and an MIC (Staphylococcus aureus [1]) of 32 µg/mL (≈ 81.1 µM). For the same compound, the MIC (Moraxella catarrhalis) was 8 µg/mL (≈ 20.3 µM), the ED50 (Staphylococcus aureus [2]) was 4.76 mg/kg and the inhibition at 5 min, 30 µM (MAO-A) was 53.6%. For the same compound, the IC50 (Cytochrome P450 3A4) was over 20 µM, the MIC (Staphylococcus aureus [4]) was 1 µg/mL (≈ 2.54 µM) and the MIC (Staphylococcus aureus [5]) was 1 µg/mL (≈ 2.54 µM). It also gave an IC50 (Cytochrome P450 1A2) of over 20 µM, an MIC (Staphylococcus aureus [6]) of 1 µg/mL (≈ 2.54 µM) and an MIC (Enterococcus faecalis) of 1 µg/mL (≈ 2.54 µM). For the same compound, the inhibition at 10 min, 30 µM (MAO-B) was 20.2%, the MIC (Haemophilus influenzae) was 4 µg/mL (≈ 10.1 µM) and the MIC (Streptococcus pneumoniae) was 0.125 µg/mL (≈ 0.317 µM). For the same compound, the ED50 (Staphylococcus aureus [3]) was 1.85 mg/kg and the IC50 (Cytochrome P450 2D6) was over 20 µM.
